Source: ChEMBL document CHEMBL2034823, “Synthesis and antiviral activity of certain second generation methylenecyclopropane nucleosides” (Bioorg Med Chem, 2012)

Columns and labels:
[1] = system: Human betaherpesvirus 5; test: Antiviral activity against HCMV infected in human HFF cells assessed as reduction in cytopathic effect after 8 days by plaque reduction assay; format: functional, organism-based; settings: Human betaherpesvirus 5, HFF, 192 h
How it was run: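 HFF monolayers seeded 2 days ahead and infected with AD169 at about 30 plaques per well, with 1 h adsorption. Compound was then added in MEM with 2% FBS, L-glutamine, penicillin, gentamycin and pooled human gamma globulin. After 8 days, neutral red stain and plaque counts by stereomicroscope. EC50 interpolated. Duplicate wells.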

[2] = Cytotoxicity against human HFF cells after 3 to 8 days by crystal voilet staining; format: cell-based
How it was run: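 Uninfected HFF cells exposed to the same concentrations as in the CPE assays (3 days for HSV, 7 for VZV, […]). Stained with crystal violet. CC50 is the concentration reducing cell number by 50%. Duplicate wells.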

[3] = system: Human gammaherpesvirus 4; test: Antiviral activity against EBV Akata infected in human Akata cells assessed as reduction in viral DNA after 72 hrs by hybridization assay; format: functional, organism-based; settings: human gammaherpesvirus 4, Akata
How it was run: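 Akata cells kept in RPMI 1640 with 10% FBS, L-glutamine, penicillin and gentamicin. Latent infection was switched to productive by adding goat anti-human IgG, and cells were seeded into compound dilutions made in growth medium. After 72 h the DNA was denatured and blotted onto nylon membrane. Viral DNA was measured with a digoxigenin-labeled probe plus anti-hapten antibody. EC50 is the concentration halving viral DNA. Duplicate wells.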

[4] = Cytotoxicity against human Akata cells after 7 days by Cell-Titer Glo assay; format: cell-based
How it was run: (§1)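 Uninfected Akata, BCBL1, HSB-2 or MOLT-3 cells incubated with compound for seven days under the matching antiviral-assay conditions. CellTiter-Glo added and luminescence read. CC50 is the concentration reducing cell number by 50%.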

[5] = Cytotoxicity against human HSB2 cells after 7 days by Cell-Titer Glo assay; format: cell-based, CCRF-HSB-2; how it was run: as §1
[6] = Antiviral activity against HHV-6B infected in human Molt3 cells assessed as reduction in viral DNA after 7 days by hybridization assay; format: functional, cell-based, Human herpesvirus 6B; settings: Human betaherpesvirus 6B, MOLT-3, 168 h
How it was run: (§2)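 Compound serially diluted in medium. Uninfected HSB-2 cells were infected with HHV-6A (GS)-infected HSB-2 cells, and Molt-3 cells with HHV-6B (Z29)-infected Molt-3 cells. Incubation 7 days at 37 °C. Lysis in 4.5 M NaCl/1.2 M NaOH, then transfer to nylon membrane. Viral DNA quantified by digoxigenin-probe hybridization and EC50 calculated. Duplicate wells.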

[7] = Cytotoxicity against human MOLT3 cells after 7 days by Cell-Titer Glo assay; format: cell-based, MOLT-3; how it was run: as §1
[8] = system: Human gammaherpesvirus 8; test: Antiviral activity against HHV-8 infected in human BCBL1 cells assessed as reduction in viral DNA after 7 days by qPCR analysis; format: functional, organism-based; settings: Human gammaherpesvirus 8, BCBL1, 168 h
How it was run: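 BCBL1 cells kept in RPMI 1640 with 10% FBS, penicillin, gentamycin and L-glutamine. Lytic infection induced with phorbol 12-myristate 13-acetate, then cells added to triplicate compound dilutions. Incubation 7 days at 37 °C in humidified CO2. EC50 is the concentration halving viral DNA accumulation.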

[9] = Cytotoxicity against human BCBL1 cells after 7 days by Cell-Titer Glo assay; format: cell-based; how it was run: as §1
[10] = Antiviral activity against HHV-6A infected in human HSB2 cells assessed as reduction in viral DNA after 7 days by hybridization assay; format: functional, cell-based, Human herpesvirus 6A; settings: Human betaherpesvirus 6A, HSB2, 168 h; how it was run: as §2
[11] = system: Human alphaherpesvirus 1; test: Antiviral activity against HSV-1 infected in human HFF cells assessed as reduction in cytopathic effect after 3 days by crystal violet staining; format: functional, organism-based; settings: Human alphaherpesvirus 1, HFF, 72 h
How it was run: (§3)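 Compound diluted over HFF monolayers, then HSV-1 (E-377) or HSV-2 (MS) added at MOI about 0.01 PFU/cell. Held 3 days in humidified 5% CO2. Stained 4 h with 0.1% crystal violet in formalin, rinsed, dried 24 h, and absorbance read at 595 nm. EC50 is 50% CPE reduction. Duplicate wells.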

[12] = system: Human alphaherpesvirus 2; test: Antiviral activity against HSV-2 infected in human HFF cells assessed as reduction in cytopathic effect after 3 days by crystal violet staining; format: functional, organism-based; settings: Human alphaherpesvirus 2, HFF, 72 h; how it was run: as §3
[13] = system: Human alphaherpesvirus 3; test: Antiviral activity against VZV infected in human HFF cells assessed as reduction in cytopathic effect after 7 days by crystal violet staining; format: functional, organism-based; settings: Human alphaherpesvirus 3, HFF, 168 h

IC50 [1]	IC50 [3]	IC50 [6]	IC50 [8]	IC50 [10]	IC50 [11]	IC50 [12]	IC50 [13]	SMILES	CC50 [2]	CC50 at 168 h [4]	CC50 at 168 h [5]	CC50 at 168 h [7]	CC50 at 168 h [9]
45 µM	> 20 µM	> 20 µM	> 20 µM	> 20 µM	> 300 µM	> 300 µM	53 µM	Nc1nc(OCc2ccccc2)c2ncn(/C=C3/CC3(CO)CO)c2n1	> 300 µM	> 20 µM	> 20 µM	> 20 µM	> 20 µM
> 50 µM	11.4 µM	11.6 µM	> 20 µM	> 100 µM	> 300 µM	> 300 µM	> 60 µM	CSc1nc(N)nc2c1ncn2/C=C1/CC1(CO)CO	> 300 µM	> 20 µM	> 100 µM	> 20 µM	> 20 µM
42 µM	> 20 µM	14.3 µM	> 20 µM	63 µM	> 300 µM	> 300 µM	> 300 µM	CCCSc1nc(N)nc2c1ncn2/C=C1/CC1(CO)CO	> 300 µM	> 20 µM	98 µM	> 20 µM	> 20 µM
4 µM	3.1 µM	7.5 µM	> 20 µM	70 µM	> 300 µM	> 300 µM	> 60 µM	CC(C)Sc1nc(N)nc2c1ncn2/C=C1/CC1(CO)CO	> 300 µM	> 20 µM	94 µM	> 20 µM	> 20 µM
> 50 µM	2.5 µM	7 µM	> 20 µM	75 µM	> 300 µM	> 300 µM	> 300 µM	CCCCSc1nc(N)nc2c1ncn2/C=C1/CC1(CO)CO	> 300 µM	> 20 µM	89 µM	> 20 µM	> 20 µM
> 50 µM	7.1 µM	5.4 µM	> 20 µM	> 20 µM	> 300 µM	> 300 µM	> 300 µM	CCCCCCSc1nc(N)nc2c1ncn2/C=C1/CC1(CO)CO	> 300 µM	> 20 µM	60 µM	> 20 µM	> 20 µM
20 µM	> 20 µM	11 µM	> 20 µM	> 20 µM	> 300 µM	> 300 µM	> 60 µM	CCCCCCCCSc1nc(N)nc2c1ncn2/C=C1/CC1(CO)CO	> 300 µM	> 20 µM	60 µM	> 20 µM	> 20 µM
> 50 µM	3.1 µM	> 20 µM	> 20 µM	88 µM	> 300 µM	> 300 µM	> 60 µM	Nc1nc(SCc2ccccc2)c2ncn(/C=C3/CC3(CO)CO)c2n1	> 300 µM	> 20 µM	> 100 µM	> 20 µM	> 20 µM

The remaining lines, values behind:

SMILES	IC50 [1]	IC50 [3]	IC50 [6]	IC50 [8]	IC50 [10]	IC50 [11]	IC50 [12]	IC50 [13]	CC50 [2]	CC50 at 168 h [4]	CC50 at 168 h [5]	CC50 at 168 h [7]	CC50 at 168 h [9]
CCCCCCCCOc1nc(N)nc2c1ncn2/C=C1/CC1(CO)CO	29 µM	13 µM	11.5 µM	> 20 µM	> 20 µM	> 300 µM	> 300 µM	> 100 µM	> 300 µM	> 20 µM	> 20 µM	> 20 µM	> 20 µM
Nc1nc(OCC(F)(F)F)c2ncn(/C=C3/CC3(CO)CO)c2n1	5.6 µM	1.4 µM	8.9 µM	19 µM	> 20 µM	> 300 µM	> 300 µM	> 300 µM	> 300 µM	> 20 µM	> 20 µM	> 20 µM	> 20 µM
COCCOc1nc(N)nc2c1ncn2/C=C1/CC1(CO)CO	17 µM	20 µM	> 20 µM	> 20 µM	> 20 µM	> 300 µM	> 300 µM	13.9 µM	> 300 µM	> 20 µM	> 20 µM	> 20 µM	> 20 µM
Nc1nc(SC2CCCC2)c2ncn(/C=C3/CC3(CO)CO)c2n1	> 50 µM	0.9 µM	9.9 µM	> 20 µM	35 µM	> 300 µM	> 300 µM	> 300 µM	> 300 µM	> 20 µM	91 µM	> 20 µM	> 20 µM
Nc1nc(N)c2nc[nH]c2n1 [2,6-DIAMINOPURINE]	> 300 µM	11 µM	16 µM	30 µM	> 20 µM	> 300 µM	> 300 µM	> 300 µM	> 300 µM	> 20 µM	> 20 µM	> 20 µM	67 µM
Nc1nc2c(ncn2/C=C2/CC2(CO)CO)c(=O)[nH]1 [FILOCICLOVIR]	1.4 µM	45 µM	8 µM	3 µM	1.3 µM	> 100 µM	> 100 µM	> 100 µM	> 300 µM	> 20 µM	> 20 µM	> 20 µM	> 20 µM
